# High-throughput results (PubChem BioAssay)
# Scp-1 inhibitor: Scp-1 (human) phosphatase inhibition. 340,000 tested, 0.88% active. inhibition, % at 20 µM. Recombinant Scp1, phosphopeptide, malachite green phosphate absorbance. Q9GZU7;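 active = inhibition above about 50% at 20 µM, limit read from the data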
#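 System: SCP-1 catalytic domain; Reagent: Phospho 17-mer peptide substrate; Doses: one concentration, 20 µM, with 1.0% DMSO; Incubation: 45 min room-temperature reaction, 5 min colour, 30 min stabiliser; Signal: Phosphate-binding colour reagent, absorbance read at 630 nm.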
# LMPTP block: blocks human LMPTP phosphatase; P24666; recombinant LMPTP-A, OMFP fluorogenic substrate, fluorescence intensity; inhibition, % at 20 µM; 360,000 tested, 0.22% active;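 active = compounds that cut the enzyme signal by at least half of the control window in the single-dose screen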
#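 Buffer or medium: Bis-Tris pH 6.0, DTT, detergent; Assay system: LMPTP-A enzyme; Quantity: 0.625 nM enzyme; Detection: endpoint fluorescence intensity; Times: 50 min dark incubation at room temperature; Controls: substrate-only low control, DMSO enzyme-plus-substrate high control; Doses: single 20 µM dose; Read-out: percent inhibition versus substrate-only and uninhibited controls; Reagent: 400 µM OMFP.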
# STEP inh: STEP (human) phosphatase inhibition | inhibition, % at 20 µM | AID 588621 | 360,000 tested, 0.25% active | P54829 | recombinant STEP, OMFP fluorogenic substrate, fluorescence;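 active = inhibition at 20 µM, scaled per plate between control wells, above about 37%, limit read from the data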
#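 medium = Bis-Tris buffer pH 6.0, 2.5 mM DTT, 0.005% Tween 20 | test system = STEP (striatal-enriched tyrosine phosphatase) enzyme, cell-free | measure = normalized % inhibition | compound dosing = 20 µM, 1% DMSO | also added = 25 µM OMFP | schedule = reaction 20 min, ambient temperature | measured by = fluorescence read at 480 nm ex / 540 nm em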
# CSN deneddyl inh: inhibitors of human CSN-mediated cullin deneddylation; Purified CSN, SCF-Nedd8-OG deneddylation, fluorescence polarization; AID 651999; inhibition, % at 12.5 µM; Q92905; 360,000 tested, 0.38% active;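 active = pattern-corrected inhibition above about 35%, with an unprinted fluorescence ratio check between 0.5 and 1.5, limit read from the data, passing the limit was not always enough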
# Target sequence (Q92905 whole entry, looked up, one chain of several): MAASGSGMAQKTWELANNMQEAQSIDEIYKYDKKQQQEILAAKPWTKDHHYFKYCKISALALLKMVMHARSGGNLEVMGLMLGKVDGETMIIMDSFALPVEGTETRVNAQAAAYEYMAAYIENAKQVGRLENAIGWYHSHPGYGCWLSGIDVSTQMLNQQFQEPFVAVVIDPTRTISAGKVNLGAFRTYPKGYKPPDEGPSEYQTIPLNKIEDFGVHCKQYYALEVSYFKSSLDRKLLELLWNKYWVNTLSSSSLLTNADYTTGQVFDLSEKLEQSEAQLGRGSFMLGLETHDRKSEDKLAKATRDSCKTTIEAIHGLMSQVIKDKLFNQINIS
#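 Test system: purified human Csn5 enzyme expressed in HEK293T cells. Amount: 0.24 nM enzyme. Reagent: SCFSkp2-Nedd8OG substrate at 10 nM final. Schedule: 90 min incubation of compound, enzyme and substrate at room temperature. Detection: fluorescence polarization. Read-out: % inhibition of substrate cleavage by Csn5.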
# SUMO1-SIM PPI: modulators of human SUMO1-mediated protein-protein interactions. P63165. SUMO1 binding to a labelled peptide, TR-FRET, 1 h. inhibition, % at 20 µM. 360,000 tested, 0.33% active. AID 602429; in the data active = inhibition above about 37%
# Target sequence (P63165 whole entry, looked up): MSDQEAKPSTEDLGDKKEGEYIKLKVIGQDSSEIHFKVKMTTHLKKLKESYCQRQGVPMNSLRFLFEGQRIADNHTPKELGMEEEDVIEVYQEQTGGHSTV
# DNMT1 block: blocks human DNA methyltransferase DNMT1. P26358. DNMT1 molecular beacon, Hinp1I cleavage, fluorescence. inhibition (reported as % activation of signal), % at 10 µM. 360,000 tested, 0.83% active. AID 588458; in the data active = inhibition above about 50%
# Scp-1 conf: confirmation of human Scp-1 phosphatase inhibitors; inhibition, % at 20 µM; 2,500 tested, 61% active; shares compounds with Scp-1 inhibitor; recombinant SCP-1 catalytic domain, phosphate release, malachite green absorbance; AID 540281
# Scp-1 MG ctr: interferes with malachite green readout, flagging false Scp-1 hits; shares compounds with Scp-1 inhibitor; Colorimetric interference counterscreen, malachite green absorbance 630 nm; apparent inhibition (interference), % at 20 µM; 2,500 tested, under 10 active; AID 540313;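 also: compounds added after enzyme reaction finished so only phosphate colour detection is probed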
# Scp-1 Tm shift: Scp-1 (human) binding by thermal shift; shares compounds with Scp-1 inhibitor; Recombinant SCP1, Sypro Orange thermal shift Tm; thermal shift relative to vanadate control, % at 40 µM; 1,500 tested, 25% active; AID 540329;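 active = substances whose mean melting-temperature shift, as a percentage of the reference inhibitor's shift, reaches about 5.3%, limit read from the data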
# Numbers stand for hits; i = inactive; nt = no result shown. An excerpt weighted towards active compounds, which were near 2% of everything screened.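 The calls were made as follows, unless noted: active = inhibition of at least 30% at 20 µM; inactive = the rest.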
SMILES,Scp-1 inhibitor,LMPTP block,STEP inh,CSN deneddyl inh,SUMO1-SIM PPI,DNMT1 block,Scp-1 conf,Scp-1 MG ctr,others
CCOc1cc(Br)c(Br)c(C=Nc2ccc(NC(C)=O)cc2)c1O,75,i,i,i,i,i,72,i,Scp-1 Tm shift=i
CCOc1ccccc1C(=O)N(C)Cc1cc2cc(OC)ccc2[nH]c1=O,50.8,i,i,i,i,i,i,i,
FC(F)(F)c1ccccc1Cc1c(C2CCCCC2)nc2ccc(Br)cn12,nt,i,i,i,i,i,nt,nt,
COc1ccc(CN2CC(C(=O)NCCCOC(C)C)CC2=O)cc1 (stereo not drawn),i,i,i,i,i,i,i,i,
O=C1NC(=S)SC1=Cc1cc(Br)ccc1O,67.2,i,i,i,i,i,i,i,
CCOC(=O)c1sc2nc(-c3ccco3)c3c(c2c1N)CC(C)(C)OC3,i,i,i,i,i,i,nt,nt,
CCCc1nc(NCCCOCC)c2nnn(Cc3ccccc3)c2n1,i,i,i,i,i,i,nt,nt,
CCn1nnnc1-c1ccc(OC)c(S(=O)(=O)Nc2ccccc2OC)c1,nt,i,i,i,i,i,nt,nt,
O=C(CSc1nc2sccc2c(=O)[nH]1)N1CCN(c2ccccc2)CC1,109,i,i,i,i,i,59,i,Scp-1 Tm shift=i
COc1ccc(/C=C/C(=O)NC(=S)Nc2cc([N+](=O)[O-])ccc2O)cc1OC,80,56,62,i,i,i,54,i,Scp-1 Tm shift=5.7
C#CCN1C(=O)S/C(=C\c2ccc(-c3ccc(Cl)c(C(=O)O)c3)o2)C1=O,i,i,i,i,i,i,nt,nt,
Cc1cc(N2CCN(c3ccc(C(F)(F)F)cc3[N+](=O)[O-])CC2)c2ccccc2n1,i,i,i,i,i,i,nt,nt,
O=C(NCc1ccc2c(c1)OCO2)c1cc(-n2cnnc2)ccc1Cl,85,i,i,i,i,i,i,i,
O=C(CSc1nnc(-c2ccncc2)n1-c1ccccc1)N1CCN(c2ccc(Cl)cc2)CC1,98,i,i,i,i,i,i,i,
Cc1ccc(S(=O)(=O)N2[C@H](CC(=O)OCc3ccccc3)OC[C@@H]2C(C)C)cc1,nt,i,nt,i,i,nt,nt,nt,
Cc1noc(C)c1S(=O)(=O)N(C)C[C@H]1Oc2ccc(NS(=O)(=O)c3cn(C)cn3)cc2C(=O)N([C@H](C)CO)C[C@@H]1C,53,i,i,i,i,i,i,i,
O=C(O)c1cc(-c2ccc(/C=C3\NC(=O)N(c4ccccc4)C3=O)o2)ccc1Cl,73,i,40,i,i,57,55,i,Scp-1 Tm shift=9.1
O=C(COC(=O)Cc1ccccc1F)NC(=O)NC1CCCC1,i,i,i,i,i,i,nt,nt,
COc1cc(/C=C2\C(=N)N3N=C(S(C)(=O)=O)SC3=NC2=O)ccc1OCCOc1ccc(C)cc1,67.1,i,i,i,i,i,36.3,i,Scp-1 Tm shift=9.7
COC(=O)C[C@H](NC(=O)Cn1cnc2c(SC)nc(N)nc21)C(=O)OC,i,i,i,i,i,i,nt,nt,
O=C(C1=C(O)C(=O)N(CC2CCCO2)C1c1cccc(O)c1)c1ccco1 (stereo not drawn),i,i,i,i,i,i,nt,nt,
Cc1c(Br)c(=O)oc2c(Br)c(O)ccc12,i,i,i,i,i,i,nt,nt,
CCOc1cc(/C=C2\SC(=O)N(CC(=O)Nc3ccccc3F)C2=O)cc([N+](=O)[O-])c1O,85.2,i,i,i,i,i,62.0,i,Scp-1 Tm shift=20.8
NC(=O)COc1ccc(-n2cnnn2)cc1,68,i,i,i,i,i,52,i,Scp-1 Tm shift=i
CN(CCCC1CCCC1)C(=O)c1cc(COc2ccc(F)c(F)c2)on1,63.4,i,i,i,i,i,i,i,
CCCNC(=O)C1(C)CCCN(C(=O)c2cccc(Cl)c2)C1 (stereo not drawn),nt,i,i,i,i,i,nt,nt,
CCn1ncc(NC(=S)NCCc2ccc(OC)c(OC)c2)c1C(N)=O,i,i,i,i,i,i,nt,nt,
O=C(Nc1cccc(C(=O)O)c1)/C(=C/c1cccc([N+](=O)[O-])c1)NC(=O)c1cccc(Br)c1,i,i,i,i,i,i,nt,nt,
CC(=O)O/N=C(\N)c1ccc(-c2csnn2)cc1,i,i,i,i,i,i,nt,nt,
